# Compound activity from PubChem BioAssay.
# Sampled rows, rich in hits. Any-hit rate of the full collection: about 1.2%.
# A3A deaminase = APOBEC3A ssDNA deaminase inhibitors, primary screen, selectivity assay for APOBEC3G inhibitor project, biochemical, FAM/TAMRA oligo cleavage fluorescence; recombinant A3A, FAM/TAMRA ssDNA deamination fluorescence; inhibition, % at 20 µM; actives 0.41% (n = 330,000);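 active means at least 40% inhibition at 20 µM here, with at most 30% in a related deaminase screen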
# Target sequence (P31941 whole entry, looked up): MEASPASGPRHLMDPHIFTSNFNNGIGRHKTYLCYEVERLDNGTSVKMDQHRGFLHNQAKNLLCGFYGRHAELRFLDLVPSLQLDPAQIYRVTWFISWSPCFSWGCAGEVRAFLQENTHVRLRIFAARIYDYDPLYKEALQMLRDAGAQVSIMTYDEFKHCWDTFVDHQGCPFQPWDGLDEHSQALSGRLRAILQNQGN
# ABHD5 PLIN5 PPI = ABHD5-PLIN5 interaction inhibitors, primary screen, cell lysate, split luciferase complementation, luminescence; actives 0.78% (n = 360,000); Split G. princeps luciferase complementation, 4 h; Perilipin-5 (Homo sapiens) + 1-acylglycerol-3-phosphate O-acyltransferase ABHD5 (Homo …; inhibition, % at 4 µM;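 active means inhibition above the mean inhibition across every tested compound plus 3 SD, cut at about 22% in these data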
# FN deposition inh = inhibitors of fibronectin matrix deposition, primary screen, AH1F cells, Alexa488-fibronectin fluorescence, plate reader; AH1F fibroblasts, overnight; inhibition, % at 12.6 µM; actives 0.086% (n = 350,000);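 active means mean inhibition across replicates of 30% or more, regardless of how many single replicates reach that level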
#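 Assay system: AH1F fibroblast monolayer, labelled fibronectin deposition. Amount: 10000 cells per well. Also added: labelled fibronectin 24 nM. Compound: single-point pinned compound. Incubation: cell attachment 1 h, compound and FN exposure overnight. Detection: fluorescence after three HBSS washes, excitation 485 nm, emission 525 nm. Read-out: inhibition of fibronectin deposition signal.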
# A3G deaminase = APOBEC3G DNA deaminase inhibitors, primary screen, biochemical, fluorescence, single-stranded DNA substrate, uHTS. DNA dC->dU-editing enzyme APOBEC-3G (Homo sapiens), Q9HC16. recombinant A3G, ssDNA deamination FAM/TAMRA fluorescence. inhibition, % at 20 µM. actives 0.28% (n = 330,000). AID 493012, 2011;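 active means inhibition of at least 40% at 20 µM, with no more than 30% in the related APOBEC3A deaminase screen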
# Target sequence (Q9HC16 whole entry, looked up): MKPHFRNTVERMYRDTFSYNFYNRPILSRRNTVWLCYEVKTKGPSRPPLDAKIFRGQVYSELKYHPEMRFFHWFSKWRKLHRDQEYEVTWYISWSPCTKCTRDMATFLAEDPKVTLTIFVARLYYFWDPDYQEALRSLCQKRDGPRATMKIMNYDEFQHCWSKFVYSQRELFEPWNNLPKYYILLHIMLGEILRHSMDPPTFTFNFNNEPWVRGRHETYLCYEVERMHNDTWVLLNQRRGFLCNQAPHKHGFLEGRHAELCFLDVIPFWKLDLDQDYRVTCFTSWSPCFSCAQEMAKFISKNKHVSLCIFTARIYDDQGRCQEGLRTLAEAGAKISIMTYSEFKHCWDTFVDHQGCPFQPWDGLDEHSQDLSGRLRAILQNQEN
# A3G conf = APOBEC3G deaminase inhibitor retest, confirmation, biochemical, fluorescence, single-stranded DNA substrate, single concentration; shares compounds with A3G deaminase; recombinant A3G ssDNA deaminase, UDG/FAM-TAMRA fluorescence; inhibition, % at 20 µM; actives 72% (n = 890);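 active means inhibition reaching a set limit in any replicate at 20 µM, the limit being 80% of the first screen's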
# UDG ctr A3G = E. coli UDG inhibitors, confirmation, counter-screen for APOBEC3G inhibitor project, biochemical, single concentration, fluorescence, FAM/TAMRA oligo. inhibition, % at 20 µM. UDG counterscreen. 710 tested, under 10 active. shares compounds with A3G deaminase;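 active means compounds giving 40% or more inhibition at 20 µM in any one of the three replicates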;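 further: inhibitors lower the FAM signal released by uracil excision and alkaline cleavage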
# Hits are given with their value; – = inactive; · = not tested or not shown; ! = not active in a repeat.
SMILES,A3A deaminase,ABHD5 PLIN5 PPI,FN deposition inh,A3G deaminase,A3G conf,UDG ctr A3G
N#C/C(=C\c1ccc(N2CCOCC2)o1)C(=O)Nc1ccc(O)cc1,–,–,–,–,·,·
O=C(NCC[C@H]1CC[C@H](NS(=O)(=O)c2ccc(Cl)cc2)[C@@H](CO)O1)Nc1ccc(F)cc1,·,·,–,·,·,·
Cc1ccc(-c2n[nH]c(=S)n2C)cc1Cl,–,–,·,49.9,61.2,–
C=CCn1c(OCc2ccccc2)n[nH]c1=S,–,–,–,40.9,67.4,–
O=C(CSc1ccc([N+](=O)[O-])cc1)Nc1cccc(S(=O)(=O)Nc2ccccc2F)c1,–,–,–,44,23,–
CN(C)/C=N/c1nc(Sc2ccc(C(F)(F)F)cc2[N+](=O)[O-])n[nH]1,–,–,–,–,·,·
CCN(CC)S(=O)(=O)c1cccc(-c2n[nH]c(=S)n2C)c1,–,–,–,45.6,69.4,–
COc1ccccc1NS(=O)(=O)c1cc(NC(=O)c2ccc(Cl)nc2)ccc1N1CCCC1,–,–,·,65.7,68.5,–
COc1ccc(NC(=O)Nc2ccc3c(c2)[C@H]2C[C@H](CC(=O)N4CCCCC4)O[C@@H](CO)[C@H]2O3)cc1,·,·,–,·,·,·
CCOc1cc(/C=N/Nc2nc3ccccc3[nH]2)cc(Br)c1OCC(=O)N(C)C,–,–,–,–,·,·
O=C(CN(Cc1ccc(F)cc1)S(=O)(=O)c1ccccc1)N1CCCCC1,–,–,·,81.1,–,–
COc1ccc(NS(=O)(=O)c2cc(NC(=O)C3CC3)ccc2N2CCCCC2)cc1,–,–,·,–,·,·
C[C@@H]1CN([C@H](C)CO)C(=O)c2cc(NC(=O)c3ccncc3)ccc2O[C@@H]1CN(C)Cc1ccc(Cl)c(Cl)c1,·,·,–,·,·,·
O=C(O)c1ccc(-n2c(-c3ccc(Br)cc3)n[nH]c2=S)cc1,–,–,·,44.2,65.4,–
CC1(C)S[C@@H]2[C@H](NC(=O)[C@H](N)c3ccccc3)C(=O)N2[C@H]1C(=O)O,–,–,–,74.6!,42.1,–
COc1cccc(-c2sc3ccccc3c2-c2ccc(OCCN3CCCC3)cc2)c1,–,–,–,–,·,·
CCN(CC)c1ccc(NC(=O)c2ccccn2)cc1S(=O)(=O)Nc1ccccc1OC,–,–,·,56.2,50.8,–
CC1(C)Cc2c(sc3ncn4c(=S)[nH]nc4c23)CO1,–,–,–,41.6,74.0,–
COc1ccc(NC(=O)CSc2nnc(-c3ccco3)c(-c3ccco3)n2)cc1OC,–,–,–,–,·,·
CNC(=O)Cn1ncc2c(C)n(Cc3ccc(C)cc3)c(C)c2c1=O,–,–,·,–,·,·
Cc1ccc(NC(=S)c2ccc3ccccc3n2)c(C)c1,–,–,–,46,22,–
CCOC(=O)c1cc(-c2ccccc2)sc1NC(=O)c1ccc(OC)c(OC)c1,–,–,·,57,47,–
CC(NC(=O)CNC(=O)[C@@H]1Cc2ccccc2CN1)c1ccccc1 (some centres not stated),–,–,–,–,·,·
CCn1c(-c2csc(C(C)C)c2)n[nH]c1=S,–,–,–,50.9,–,·
Cc1ccc(Oc2ccc(/C=N/O)cn2)cc1,–,–,·,61.2,–,–
SMILES,A3A deaminase,ABHD5 PLIN5 PPI,FN deposition inh,A3G deaminase,A3G conf,UDG ctr A3G
CO[C@@H]1CN(C)C(=O)c2ccc(NS(C)(=O)=O)cc2OC[C@@H](C)N(Cc2cncnc2)C[C@@H]1C,·,·,–,·,·,·
Cc1c(Cl)c([N+](=O)[O-])nn1CC(=O)NCC(C)C,–,–,–,48.0,–,–
COc1cccc(/C=N/n2c(-c3n[nH]c4c3CCC4)n[nH]c2=S)c1OC,–,–,–,61.9,70.1,–
Cc1ccc(Nc2nnns2)cc1,–,–,·,40.8,27.2,–
COC(=O)/C=c1/sc2nc3ccccc3n2c1=O,–,–,·,72.9,74.5,–
Nc1cc(S(=O)(=O)Nc2ccccc2Cl)ccc1N1CCCCC1,–,–,–,49.0,47.2,–
O=C(C[C@@H]1C[C@@H]2c3cc(NC(=O)CC4CC4)ccc3O[C@@H]2[C@H](CO)O1)NCc1cc(F)ccc1F,·,·,–,·,·,·
CC(C)CCn1c(=O)c2ccccc2n2c(=S)[nH]nc12,–,–,–,46.0,86.1,–
CO[C@H]1CN(C)C(=O)c2cc(NS(=O)(=O)c3cn(C)cn3)ccc2OC[C@H](C)N(C)C[C@H]1C,·,·,–,·,·,·
COc1ccccc1NS(=O)(=O)c1cc(N)ccc1N1CCCCC1,–,–,–,49.0,62.2,–
Cc1ccccc1Nc1nc(N2CCOCC2)nc(N2CCOCC2)n1,–,–,–,–,·,·
O=c1c2cc(F)ccc2sn1-c1ccc(F)cc1,–,32.6,·,72.3,78.0,–
COCC(=O)N1CC(=O)N2[C@@H](CO)[C@H](c3ccc(C#CC4CCCC4)cc3)[C@@H]2C1,·,·,–,·,·,·
COc1cccc(S(=O)(=O)N2CC[C@@H]3[C@@H](CO)Nc4ccc(-c5ccc(C#N)cc5)cc4[C@@H]32)c1,·,·,–,·,·,·
NS(=O)(=O)c1ccc(O)c(NC(=O)c2ccc([N+](=O)[O-])o2)c1,–,–,–,63.8,28.2,–
CO[C@@H]1CN(C)C(=O)c2cc(NC(=O)c3ccccc3)ccc2OC[C@@H](C)N(C(=O)CN(C)C)C[C@H]1C,·,·,–,·,·,·
CNC[C@@H]1Oc2cc(C#Cc3cccnc3)ccc2S(=O)(=O)N([C@@H](C)CO)C[C@H]1C,·,·,–,·,·,·
CO[C@@H]1CN(C)C(=O)c2cc(NC(=O)c3ccc(F)cc3)ccc2OC[C@@H](C)N(C(C)=O)C[C@@H]1C,·,·,–,·,·,·
Cc1ccc(S(=O)(=O)N2C[C@H](O)COC[C@H]3O[C@H](CC(=O)NCc4ccc5c(c4)OCO5)CC[C@@H]32)cc1,·,·,–,·,·,·
COCCn1c(SCC(=O)N2CCCc3ccccc32)nc2c(c1=O)SC(C)C2 (configuration not stated),–,–,–,81.7,–,–
S=C(c1ccc(-c2ccccc2Cl)o1)N1CCOCC1,–,–,·,61,55,–
COc1cc(N2CCCC2)c(OC)cc1/C=C(/C#N)c1cccc(F)c1,·,–,·,·,·,·
COc1cnc(NS(=O)(=O)c2ccc(N)cc2)nc1,–,–,–,50.4,19.6,–
COC(=O)N(C)C[C@@H]1OCc2cn(nn2)CCCC(=O)N([C@@H](C)CO)C[C@@H]1C,·,·,–,·,·,·
C=CCn1c(-c2sccc2C)n[nH]c1=S,–,–,–,44.4,–,·
Cc1cc(OCC(=O)NCCN2CCOCC2)cc(C)c1Cl,–,–,–,79,–,–
